Where two headings read alike, the source gives them in different places.
Assays:
[1] = set-up: species or system female Sprague-Dawley rats; conditions: female, Sprague-Dawley, rat, in vivo
[2] = 10 μg/kg (2.4 nmoles/kg) iv bolus dose; ref 10 (Jones et al.); cited from earlier work
[3] = Single-dose subcutaneous serum pharmacokinetics, analysis of individual animals; format: in vivo, female Sprague-Dawley rats
Method in brief: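 Three-month-old female rats (200–240 g), acclimated two weeks, n = 4, got one subcutaneous dose. Tail-vein blood was drawn at 0, 2, 5, 10, 20, 30, 60, 180 and 360 min, clotted at ambient temperature, spun 14,000 rpm 10 min refrigerated, and serum stored at −80°C. Immunoreactive hPTH(1-34) was measured by ELISA. Parameters came from individual animals; half-life was reported as geometric mean.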

clearance [1]: 83 mL/min/kg
bioavailability ([1]; sc): 47%
half-life ([3]; female, Sprague-Dawley, rat, serum, sc, 19.4 nmoles/kg): 59 min
Time by which serum concentrations returned to background levels ([3]; single sc dose 19.4 nmoles/kg): ≤ 6 h
SMILES: CC[C@H](C)[C@H](NC(=O)[C@H](CCC(=O)O)NC(=O)[C@H](CO)NC(=O)[C@@H](NC(=O)[C@@H](N)CO)C(C)C)C(=O)N[C@@H](CCC(N)=O)C(=O)N[C@@H](CC(C)C)C(=O)N[C@@H](CCSC)C(=O)N[C@@H](Cc1cnc[nH]1)C(=O)N[C@@H](CC(N)=O)C(=O)N[C@@H](CC(C)C)C(=O)NCC(=O)N[C@@H](CCCCN)C(=O)N[C@@H](Cc1cnc[nH]1)C(=O)N[C@@H](CC(C)C)C(=O)N[C@@H](CC(N)=O)C(=O)N[C@@H](CO)C(=O)N[C@@H](CCSC)C(=O)N[C@@H](CCC(=O)O)C(=O)N[C@@H](CCCN=C(N)N)C(=O)N[C@H](C(=O)N[C@@H](CCC(=O)O)C(=O)N[C@@H](Cc1c[nH]c2ccccc12)C(=O)N[C@@H](CC(C)C)C(=O)N[C@@H](CCCN=C(N)N)C(=O)N[C@@H](CCCCN)C(=O)N[C@@H](CCCCN)C(=O)N[C@@H](CC(C)C)C(=O)N[C@@H](CCC(N)=O)C(=O)N[C@@H](CC(=O)O)C(=O)N[C@H](C(=O)N[C@@H](Cc1cnc[nH]1)C(=O)N[C@@H](CC(N)=O)C(=O)N[C@@H](Cc1ccccc1)C(=O)O)C(C)C)C(C)C [PTH(1-34), teriparatide]
clearance [2]: 98 mL/min/kg
